How the values were obtained:
Cholecystokinin receptor = molecular target: T1, Cholecystokinin receptor (Rattus norvegicus, UniProt P30551+P30553); test: Binding affinity towards cholecystokinin receptor by the displacement of [125I]CCK-33 in rat pancreatic tissue
T1 sequence (P30551 whole entry): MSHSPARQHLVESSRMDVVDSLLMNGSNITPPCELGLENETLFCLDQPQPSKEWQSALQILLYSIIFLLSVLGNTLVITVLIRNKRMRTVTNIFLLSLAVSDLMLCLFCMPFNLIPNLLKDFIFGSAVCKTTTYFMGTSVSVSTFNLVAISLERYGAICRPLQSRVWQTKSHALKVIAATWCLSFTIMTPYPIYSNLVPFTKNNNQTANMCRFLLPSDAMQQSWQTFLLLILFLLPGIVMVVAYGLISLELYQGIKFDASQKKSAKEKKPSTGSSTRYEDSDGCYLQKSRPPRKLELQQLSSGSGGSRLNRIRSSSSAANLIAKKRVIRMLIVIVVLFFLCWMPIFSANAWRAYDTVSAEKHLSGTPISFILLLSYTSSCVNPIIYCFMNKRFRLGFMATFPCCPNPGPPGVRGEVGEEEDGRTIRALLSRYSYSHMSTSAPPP
T1 sequence (P30553 whole entry): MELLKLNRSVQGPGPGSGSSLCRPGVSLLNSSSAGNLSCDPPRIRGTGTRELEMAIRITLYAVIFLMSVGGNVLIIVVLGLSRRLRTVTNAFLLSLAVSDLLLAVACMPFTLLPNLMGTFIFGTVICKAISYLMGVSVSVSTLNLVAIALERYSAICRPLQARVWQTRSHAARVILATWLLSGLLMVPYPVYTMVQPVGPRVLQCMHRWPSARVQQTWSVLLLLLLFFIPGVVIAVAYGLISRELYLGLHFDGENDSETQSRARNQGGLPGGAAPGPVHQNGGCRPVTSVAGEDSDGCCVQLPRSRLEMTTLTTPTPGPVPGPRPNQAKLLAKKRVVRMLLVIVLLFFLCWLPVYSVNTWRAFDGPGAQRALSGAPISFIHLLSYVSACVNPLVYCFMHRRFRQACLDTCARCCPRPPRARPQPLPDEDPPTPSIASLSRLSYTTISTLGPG
Outline: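 Radioligand displacement assays: [125I]CCK-33 binding to rat pancreas or guinea pig cerebral cortex tissue, and [125I]gastrin binding to guinea pig gastric glands, each run by earlier-described methods. Reported values are means of triplicate determinations.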

Cavia porcellus = species on record: Cavia porcellus; test: Inhibition of binding of [125I]gastrin to guinea pig gastric glands; conditions: Stomach

`CNC1=Nc2ccccc2C(c2ccccc2NC)=N[C@@H]1Cc1c[nH]c2ccccc12` was tested, and the IC50 (Cholecystokinin receptor) was 100 µM and the IC50 (Cavia porcellus) was 100 µM.

`CCCNC1=Nc2ccccc2C(c2ccccc2F)=N[C@@H]1Cc1c[nH]c2ccccc12` showed an IC50 (Cholecystokinin receptor) of 2.7 µM and an IC50 (Cavia porcellus) of 100 µM.

For `CNC1=Nc2ccccc2C(c2ccccc2F)=N[C@@H]1Cc1c[nH]c2ccccc12`, the IC50 (Cholecystokinin receptor) was 4.4 µM and the IC50 (Cavia porcellus) was 67 µM.

With `N#CNC1=Nc2ccccc2C(c2ccccc2F)=N[C@@H]1Cc1c[nH]c2ccccc12` the IC50 (Cholecystokinin receptor) was 2 µM.

`CNC1=Nc2ccc(Cl)cc2C(c2ccccc2)=[N+]([O-])C1` [CHLORDIAZEPOXIDE] gave an IC50 (Cholecystokinin receptor) of 100 µM and an IC50 (Cavia porcellus) of 100 µM.

Molecule `CCOC(=O)CNC1=Nc2ccccc2C(c2ccccc2F)=N[C@@H]1Cc1c[nH]c2ccccc12` has an IC50 (Cholecystokinin receptor) of 23 µM and an IC50 (Cavia porcellus) of 100 µM.

`NC1=Nc2ccccc2C(c2ccccc2F)=N[C@@H]1Cc1c[nH]c2ccccc12` gave an IC50 (Cholecystokinin receptor) of 1.7 µM and an IC50 (Cavia porcellus) of 100 µM.

Molecule `Fc1ccccc1C1=N[C@H](Cc2c[nH]c3ccccc23)C(Nc2ccccc2)=Nc2ccccc21` has an IC50 (Cholecystokinin receptor) of 34 µM.

Work on `O=C(O)CNC1=Nc2ccccc2C(c2ccccc2F)=N[C@@H]1Cc1c[nH]c2ccccc12` yielded an IC50 (Cholecystokinin receptor) of 3.6 µM and an IC50 (Cavia porcellus) of 2.5 µM.

Reference: ChEMBL document CHEMBL1123957, “Cholecystokinin antagonists. Synthesis and biological evaluation of 3-substituted 1,4-benzodiazepin-2-amines” (J Med Chem, 1988)
